From ChEMBL document CHEMBL1123440, “Mitomycin C analogues with increased metal complexing ability” (J Med Chem, 1986)

Experiments:
P388 [1] = assay: Antitumor activity against P-388 leukemia in mice, activity is expressed as Minimum effective dose; type: functional; details: Mus musculus, read-out: MED
Procedure, shortened: (§1)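 P388 ascites, 10⁶ cells implanted ip in female CDF1 mice. Six mice per dose of analogue, with 10 saline-injected controls. Each test group carried its own mitomycin C positive control, six mice per dose. Read-out is median survival time (MST). %T/C = MST treated/MST control × 100, taken at the optimal dose. MED is the dose giving %T/C 125. 30-day survivors were counted.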

P388 [2] = assay: (§2) Antitumor activity against P-388 leukemia in mice, activity is expressed as maximum effect (% T/C) = MST(median survival time) treated/ MST control in the presence of compound only; type: functional, Mus musculus; procedure, shortened: as §1
P388 [3] = assay: Antitumor activity against P-388 leukemia in mice, activity is expressed as maximum effect (% T/C) = MST(median survival time) treated/ MST control in the present of Mitomycin C; type: functional, Mus musculus; procedure, shortened: as §1
P388 [4] = assay: Antitumor activity against P-388 leukemia in mice, activity is expressed as Optimal dose; type: functional, Mus musculus; procedure, shortened: as §1
[5] = Ratio value, Optimal dose / Minimum effective dose; type: functional
Procedure, shortened: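 Therapeutic ratio from the P388 ip survival test in female CDF1 mice (10⁶ ascites cells). Calculated as optimal dose divided by minimum effective dose. The minimum effective dose is the dose giving %T/C 125.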

[6] = Partition coefficient (logP); type: physicochemical; details: octanol/water
Procedure, shortened: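 Shake-flask distribution between n-octanol and water containing phosphate buffer at pH 7.4, run by the Hansch method.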

Mus musculus [7] = organism: Mus musculus; assay: Compound was tested for antitumor activity against P-388 leukemia in mice, activity is expressed as Optimal dose; 3.2-4.8; type: functional
Mus musculus [8] = organism: Mus musculus; assay: Compound was tested for antitumor activity against P-388 leukemia in mice, activity is expressed as maximum effect (% T/C) = MST(median survival time) treated/ MST control in the presence of compound only; 132->344; type: functional; procedure, shortened: as §1
Mus musculus [9] = organism: Mus musculus; assay: as §2; type: functional; procedure, shortened: as §1
Mus musculus [10] = organism: Mus musculus; assay: Compound was tested for antitumor activity against P-388 leukemia in mice, activity is expressed as maximum effect (% T/C) = MST(median survival time) treated/ MST control in the pr; type: functional; procedure, shortened: as §1

Compound: CO[C@@]12C(COC(N)=O)C3=C(C(=O)C(C)=C(NCCC(=O)O)C3=O)N1CC1NC12 (stereo partly drawn)
- minimal effective dose (P388 [1]): 25.6 mg/kg
- T/C (P388 [2]): 133%
- T/C (P388 [3]): 194%
- OD (P388 [4]): 25.6 mg/kg

Compound: CO[C@@]12C(COC(N)=O)C3=C(C(=O)C(C)=C(NCCc4c[nH]cn4)C3=O)N1CC1NC12 (stereo partly drawn)
- minimal effective dose (P388 [1]): 1.6 mg/kg
- Ratio [5]: 16
- T/C (P388 [2]): 163%
- T/C (P388 [3]): 213%
- logP [6]: -0.19
- OD (P388 [4]): 25.6 mg/kg

Compound: CO[C@@]12C(COC(N)=O)C3=C(C(=O)C(C)=C(NCCOCCO)C3=O)N1CC1NC12 (stereo partly drawn)
- minimal effective dose (P388 [1]): 0.4 mg/kg
- Ratio [5]: 64
- T/C (P388 [2]): 181%
- T/C (P388 [3]): 213%
- logP [6]: -0.71
- OD (P388 [4]): 25.6 mg/kg

Compound: CO[C@@]12C(COC(N)=O)C3=C(C(=O)C(C)=C(NCCCN(CCO)CCO)C3=O)N1CC1NC12 (stereo partly drawn)
- minimal effective dose (P388 [1]): 25.6 mg/kg
- Ratio [5]: 1
- T/C (P388 [2]): 137%
- T/C (P388 [3]): 279%
- logP [6]: -0.36
- OD (P388 [4]): 25.6 mg/kg

Compound: CO[C@@]12C(COC(N)=O)C3=C(C(=O)C(C)=C(NCCCN)C3=O)N1CC1NC12 (stereo partly drawn)
- minimal effective dose (P388 [1]): 6.4 mg/kg
- Ratio [5]: 4
- T/C (P388 [2]): 147%
- T/C (P388 [3]): 279%
- logP [6]: -1.3
- OD (P388 [4]): 25.6 mg/kg

Compound: CO[C@@]12[C@H](COC(N)=O)C3=C(C(=O)C(C)=C(N)C3=O)N1C[C@@H]1N[C@@H]12 [MITOMYCIN]
- minimal effective dose (P388 [1]): 0.2 mg/kg
- Ratio [5]: 24
- OD (Mus musculus [7]): 3.2 mg/kg
- T/C (Mus musculus [8]): 132%

Compound: CO[C@@]12C(COC(N)=O)C3=C(C(=O)C(C)=C(NC(CO)C(=O)O)C3=O)N1CC1NC12 (stereo partly drawn)
- minimal effective dose (P388 [1]): 6.4 mg/kg
- T/C (P388 [2]): 138%
- T/C (P388 [3]): 263%
- OD (P388 [4]): 25.6 mg/kg

Compound: CO[C@@]12C(COC(N)=O)C3=C(C(=O)C(C)=C(N(CCN)CCN)C3=O)N1CC1NC12 (stereo partly drawn)
- minimal effective dose (P388 [1]): 3.2 mg/kg
- Ratio [5]: 8
- T/C (P388 [2]): 129%
- T/C (P388 [3]): 276%
- OD (P388 [4]): 25.6 mg/kg

Compound: CO[C@@]12C(COC(N)=O)C3=C(C(=O)C(C)=C(NCCc4ccncc4)C3=O)N1CC1NC12 (stereo partly drawn)
- minimal effective dose (P388 [1]): 3.2 mg/kg
- T/C (Mus musculus [9]): 167%
- Ratio [5]: 8
- T/C (P388 [3]): 233%
- logP [6]: 0.31
- OD (P388 [4]): 25.6 mg/kg

Compound: CO[C@@]12C(COC(N)=O)C3=C(C(=O)C(C)=C(NC(C)C(=O)O)C3=O)N1CC1NC12 (stereo partly drawn)
- T/C (P388 [2]): 109%
- T/C (P388 [3]): 132%
- OD (P388 [4]): 12.8 mg/kg

Compound: CO[C@@]12C(COC(N)=O)C3=C(C(=O)C(C)=C(NCC(O)CN)C3=O)N1CC1NC12 (stereo partly drawn)
- minimal effective dose (P388 [1]): 12.8 mg/kg
- T/C (P388 [2]): 122%
- T/C (P388 [3]): >344%
- OD (P388 [4]): 12.8 mg/kg

Compound: CO[C@@]12C(COC(N)=O)C3=C(C(=O)C(C)=C(NCC(O)CO)C3=O)N1CC1NC12 (stereo partly drawn)
- minimal effective dose (P388 [1]): 6.4 mg/kg
- Ratio [5]: 4
- T/C (P388 [2]): 175%
- T/C (P388 [3]): 205%
- OD (P388 [4]): 25.6 mg/kg

Compound: CO[C@@]12C(COC(N)=O)C3=C(C(=O)C(C)=C(NCc4ccccn4)C3=O)N1CC1NC12 (stereo partly drawn)
- minimal effective dose (P388 [1]): 1.6 mg/kg
- Ratio [5]: 16
- T/C (P388 [2]): 233%
- T/C (P388 [3]): 272%
- logP [6]: -0.09
- OD (P388 [4]): 25.6 mg/kg

Compound: CO[C@@]12C(COC(N)=O)C3=C(C(=O)C(C)=C(NCCc4ccco4)C3=O)N1CC1NC12 (stereo partly drawn)
- minimal effective dose (P388 [1]): 1.6 mg/kg
- Ratio [5]: 16
- T/C (P388 [2]): 328%
- T/C (P388 [3]): 156%
- OD (P388 [4]): 25.6 mg/kg

Compound: COC(=O)C(CCSC)NC1=C(C)C(=O)C2=C(C1=O)C(COC(N)=O)[C@@]1(OC)C3NC3CN21 (stereo partly drawn)
- minimal effective dose (P388 [1]): 3.2 mg/kg
- T/C (P388 [2]): 131%
- T/C (P388 [3]): 250%
- OD (P388 [4]): 6.4 mg/kg

Compound: CO[C@@]12C(COC(N)=O)C3=C(C(=O)C(C)=C(NCCc4ccccn4)C3=O)N1CC1NC12 (stereo partly drawn)
- minimal effective dose (P388 [1]): 0.2 mg/kg
- Ratio [5]: 128
- T/C (P388 [2]): >375%
- logP [6]: -0.09
- OD (P388 [4]): 25.6 mg/kg
- T/C (Mus musculus [10]): 319%

Compound: CO[C@@]12C(COC(N)=O)C3=C(C(=O)C(C)=C(NCCCCN=C(N)N)C3=O)N1CC1NC12 (stereo partly drawn)
- minimal effective dose (P388 [1]): 1.6 mg/kg
- Ratio [5]: 16
- T/C (P388 [2]): 156%
- T/C (P388 [3]): 263%
- OD (P388 [4]): 25.6 mg/kg

Compound: CO[C@@]12C(COC(N)=O)C3=C(C(=O)C(C)=C(NCCC(N)C(=O)O)C3=O)N1CC1NC12 (stereo partly drawn)
- minimal effective dose (P388 [1]): 6.4 mg/kg
- T/C (P388 [2]): 139%
- T/C (P388 [3]): 206%
- OD (P388 [4]): 25.6 mg/kg

Compound: CO[C@@]12C(COC(N)=O)C3=C(C(=O)C(C)=C(NC(CCN=C(N)N)C(=O)O)C3=O)N1CC1NC12 (stereo partly drawn)
- minimal effective dose (P388 [1]): 6.4 mg/kg
- T/C (P388 [2]): 138%
- T/C (P388 [3]): 263%
- OD (P388 [4]): 25.6 mg/kg

Compound: CO[C@@]12C(COC(N)=O)C3=C(C(=O)C(C)=C(NCCNCCN)C3=O)N1CC1NC12 (stereo partly drawn)
- T/C (P388 [2]): 100%
- T/C (P388 [3]): 178%
- logP [6]: -1.14

Compound: CO[C@@]12C(COC(N)=O)C3=C(C(=O)C(C)=C(NCCNc4ccc([N+](=O)[O-])cn4)C3=O)N1CC1NC12 (stereo partly drawn)
- minimal effective dose (P388 [1]): 2.6 mg/kg
- Ratio [5]: 8
- T/C (P388 [2]): 144%
- T/C (P388 [3]): 250%
- logP [6]: 0.77
- OD (P388 [4]): 12.8 mg/kg

Compound: CCOC(=O)C(CO)NC1=C(C)C(=O)C2=C(C1=O)C(COC(N)=O)[C@@]1(OC)C3NC3CN21 (stereo partly drawn)
- minimal effective dose (P388 [1]): 3.2 mg/kg
- T/C (P388 [2]): 156%
- T/C (P388 [3]): 194%
- OD (P388 [4]): 25.6 mg/kg

Compound: CO[C@@]12C(COC(N)=O)C3=C(C(=O)C(C)=C(NCCNCCO)C3=O)N1CC1NC12 (stereo partly drawn)
- minimal effective dose (P388 [1]): 12.8 mg/kg
- Ratio [5]: 1
- T/C (P388 [2]): 133%
- T/C (P388 [3]): 156%
- logP [6]: -0.57
- OD (P388 [4]): 12.8 mg/kg

Compound: CO[C@@]12C(COC(N)=O)C3=C(C(=O)C(C)=C(N(C)CCc4ccccn4)C3=O)N1CC1NC12 (stereo partly drawn)
- minimal effective dose (P388 [1]): < 0.2 mg/kg
- Ratio [5]: > 64
- T/C (P388 [2]): 300%
- T/C (P388 [3]): 319%
- logP [6]: 0.37
- OD (P388 [4]): 12.8 mg/kg
